Data reported in ChEMBL document CHEMBL1151715, “Novel D-xylose derivatives stimulate muscle glucose uptake by activating AMP-activated protein kinase alpha” (J Med Chem, 2008).
Active and inactive are the calls of the source. The calls are words filed in the database; no cut-off is given here.

Key:
[1] = Cytotoxicity against rat L6 cells by MTT assay; format: cell-based
Method in brief: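 MTT assay on L6 myotubes after the treatment incubations: MTT at 2 mg/mL in αMEM for 30 min at 37 °C, formazan dissolved in DMSO, absorbance read at 570 nm.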

[2] = tested on: L6; test: (§1) Effect on [3H]2-deoxy-D-glucose uptake in rat L6 cells at 150 uM relative to control; format: functional
Method in brief: (§2)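 L6 myotubes were held in αMEM with 2% FCS and 23.0 mM D-glucose for 24 h. They were then treated with increasing concentrations in medium with 10% FCS and 23.0 mM D-glucose for 7 or 18 h; vehicle controls ran 18 h. After washing, uptake was measured with 0.1 mM dGlc plus 1.3 µCi/mL [3H]dGlc in PBS pH 7.4 for 5 min at room temperature. Ice-cold PBS stop, SDS lysis, scintillation counting; basal rate set to 100%.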

[3] = species: Homo sapiens; test: Activation of 5-AMP-induced AMPKalpha in human skeletal muscle cells assessed as […] phosphorylation at 4 mM relative to control
Method in brief: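 Primary human skeletal muscle myoblasts (rectus abdominis, donor) were differentiated into myotubes using the supplier's protocol. The agent was given at 4 mM for 1 h. Whole-cell lysates were separated by SDS-PAGE and Western blotted for AMPKα and […]-AMPKα, with HRP anti-rabbit IgG and ECL detection. Bands were quantified by film densitometry.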

[4] = tested on: L6; test: (§3) Effect on [3H]2-deoxy-D-glucose uptake in rat L6 cells at 50 uM relative to control; format: functional, cell-based; conditions: TDE = time-dependent effect; method in brief: as §2
[5] = tested on: L6; test: Increase in GLUT1myc abundance in rat L6 cell membrane at 50 uM after 7 hrs; format: functional, cell-based
Method in brief: (§4)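 Myc-tagged GLUT1 or GLUT4 L6 myotubes were preconditioned at 5.5 or 23.0 mM glucose for 24 h, then treated in 10% FCS medium for 7 h (18 h for the 5 µM agent). Insulin was 200 nM for 30 min. Intact cells were labeled with rabbit anti-myc (1:200), fixed in 3% formaldehyde, and given HRP anti-rabbit IgG (1:2000). OPD colour was read at 492 nm.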

[6] = tested on: L6; test: Activation of 5-AMP-induced AMPKalpha in rat L6 cells assessed as […] phosphorylation at 50 uM relative to control; format: cell-based
Method in brief: (§5)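 L6 myotubes preconditioned 24 h in αMEM with 2% FCS and 23.0 mM D-glucose, then given fresh medium with 10% (v/v) FCS, 23.0 mM D-glucose and test agent; controls received vehicle. Whole-cell lysates (Tris pH 7.5 with phosphatase and protease inhibitors) were blotted for AMPKα and […]-AMPKα, detected by ECL, and bands quantified by densitometry.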

[7] = tested on: L6; test: Effect on [3H]2-deoxy-D-glucose uptake in rat L6 cells at 5 uM relative to control; format: functional, cell-based; conditions: TDE = time-dependent effect; method in brief: as §2
[8] = tested on: L6; test: Increase in GLUT1myc abundance in rat L6 cell membrane at 150 uM after 7 hrs; format: functional, cell-based; method in brief: as §4
[9] = tested on: L6; test: Activation of 5-AMP-induced AMPKalpha in rat L6 cells assessed as […] phosphorylation at 50 uM relative to control in presence of compound C; format: cell-based
[10] = tested on: L6; test: Increase in GLUT4myc abundance in rat L6 cell membrane at 50 uM after 7 hrs; format: functional, cell-based; method in brief: as §4
[11] = tested on: L6; test: Increase in GLUT1myc abundance in rat L6 cell membrane at 5 µM after 18 hrs; format: functional, cell-based; method in brief: as §4
[12] = tested on: L6; test: Inhibition of [3H]2-deoxy-D-glucose uptake in rat L6 cells at 50 uM in presence of 100 nM wortmannin; format: functional, cell-based
Method in brief: (§6)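 L6 myotubes at 23 mM D-glucose received 100 nM wortmannin 30 min before the agents. Treatment ran in 10% FCS medium for 7 h (18 h for the 5 µM agent). A 5-min [3H]dGlc uptake (0.1 mM dGlc, 1.3 µCi/mL) in PBS at room temperature followed, with the vehicle basal rate set to 100%.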

[13] = tested on: L6; test: as §1; format: functional, cell-based; conditions: TDE = time-dependent effect; method in brief: as §2
[14] = tested on: L6; test: Increase in GLUT1myc abundance in rat L6 cell membrane at 20 mM after 7 hrs; format: functional, cell-based; method in brief: as §4
[15] = species: Homo sapiens; test: Activation of 5-AMP-induced AMPKalpha in human skeletal muscle cells assessed as […] phosphorylation at 50 uM relative to control
Method in brief: (§7)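 Primary human skeletal myoblasts from the rectus abdominis of a donor were differentiated into myotubes and treated in medium with 10% (v/v) FCS, 23.0 mM D-glucose and agent, with vehicle controls. Whole-cell lysates were Western blotted for total AMPKα and […]-AMPKα, with ECL detection and densitometry.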

[16] = Effect on [3H]2-deoxy-D-glucose uptake in human skeletal muscle cells at 50 uM relative to control; format: functional
[17] = tested on: L6; test: Activation of 5-AMP-induced AMPKalpha in rat L6 cells assessed as Tyr172 phosphorylation at 20 mM relative to control; format: cell-based; method in brief: as §5
[18] = species: Homo sapiens; test: Activation of 5-AMP-induced AMPKalpha in human skeletal muscle cells assessed as Tyr172 phosphorylation at 20 mM relative to control; method in brief: as §7
[19] = Effect on [3H]2-deoxy-D-glucose uptake in human skeletal muscle cells at 20 mM relative to control; format: functional
[20] = tested on: L6; test: Half-maximal stimulation of [3H]2-deoxy-D-glucose uptake in rat L6 cells preincubated 24 hrs with D-glucose assessed after 6 hrs; format: functional
Method in brief: (§8)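 L6 myotubes were preconditioned 24 h at 23.0 mM D-glucose, then incubated up to 10 h in the same medium plus pentose (20.0 mM for time course; dose-response for half-maximal and maximal). Cells were washed with PBS, then given a 5-min room-temperature uptake of 0.1 mM dGlc with 1.3 µCi/mL [3H]dGlc. Counts were normalised to protein against untreated controls.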

[21] = tested on: L6; test: Decrease in GLUT4myc abundance in rat L6 cell membrane pretreated with 23.0 mM D-glucose for 24 hrs at 20 mM after 7 hrs; format: functional; parameters: scale not given: the % may be the effect or the level left
[22] = tested on: L6; test: Effect on [3H]2-deoxy-D-glucose uptake in rat L6 cells at 20 mM after 7 hrs relative to control in presence of insulin; format: functional, cell-based
Method in brief: (§9)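 L6 myotubes were preconditioned 24 h at 23.0 mM D-glucose, then given fresh αMEM with 23.0 mM D-glucose plus agent for 7 h. Insulin (200 nM) was added for the last 30 min. A 5-min [3H]dGlc uptake (0.1 mM dGlc, 1.3 µCi/mL) was run in PBS at room temperature, with the 23.0 mM glucose basal rate set to 100%.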

[23] = tested on: L6; test: Activation of AMPKalpha in rat L6 cells assessed as ATP concentration per mg of protein at 20 mM in presence of 23 mM D-glucose; format: cell-based
Method in brief: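 L6 myotubes were preconditioned at 5.0 or 23.0 mM D-glucose for 24 h, then treated. Cells were washed in cold 0.15 M Tris-HCl pH 7.75 and extracted with ice-cold 0.5% TCA. The cleared supernatant was assayed with luciferase/D-luciferin luminescence at room temperature against an ATP standard curve, expressed per mg protein. DNP 5 mM for 10 min served as the positive control.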

[24] = tested on: L6; test: Induction of [3H]2-deoxy-D-glucose uptake in rat L6 cells at 20 mM after 6 hrs relative to control; format: functional; method in brief: as §8
[25] = tested on: L6; test: Increase in [3H]2-deoxy-D-glucose uptake in rat L6 cells at 20 mM preincubated 24 hrs with D-glucose assessed after 6 hrs relative to control; format: functional; method in brief: as §8
[26] = tested on: L6; test: Inhibition of [3H]2-deoxy-D-glucose uptake in rat L6 cells at 20 mM in presence of 100 nM wortmannin; format: functional, cell-based; method in brief: as §6
[27] = tested on: L6; test: Maximal stimulation of [3H]2-deoxy-D-glucose uptake in rat L6 cells preincubated 24 hrs with D-glucose assessed after 6 hrs; format: functional; method in brief: as §8
[28] = tested on: L6; test: Induction of [3H]3-O-methyl-D-glucose uptake in rat L6 cells at 20 mM after 6 hrs relative to control; format: functional
Method in brief: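 L6 myotubes were preconditioned 24 h at 23.0 mM glucose, then given D-xylose at 20.0 mM for 6 h. Cells were PBS-washed and incubated 90 s at room temperature with 10 µM 3-O-methylglucose, 5.0 µCi/mL [3H]MeGlc and 0.5 µCi/mL [14C]sucrose. The stop wash was ice-cold PBS with 20 mM glucose, 10 µM cytochalasin B and 2 mM HgCl2. Extracellular 3H was subtracted using sucrose counts.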

[29] = tested on: L6; test: Activation of 5-AMP-induced AMPKalpha in rat L6 cells assessed as reduction in Tyr172 phosphorylation at 20 mM relative to control in presence of compound C; format: cell-based; parameters: scale not given: the % may be the effect or the level left
[30] = tested on: L6; test: Increase in GLUT4myc abundance in rat L6 cell membrane at 20 mM after 7 hrs; format: functional, cell-based; method in brief: as §4
[31] = tested on: L6; test: Effect on [3H]2-deoxy-D-glucose uptake in rat L6 cells at 100 uM relative to control; format: functional; method in brief: as §2
[32] = tested on: L6; test: Effect on [3H]2-deoxy-D-glucose uptake in rat L6 cells at 20 mM upto 48 hrs relative to control; format: functional
[33] = tested on: L6; test: as §3; format: functional; method in brief: as §2
[34] = tested on: L6; test: Increase in [3H]2-deoxy-D-glucose uptake in rat L6 cells preincubated with 23 mM D-glucose for 24 hrs at 5 mM after 7 hrs relative to control; format: functional; method in brief: as §9

Q: Which MCC [1] does the source give for `COC(OC)[C@@H]1OC(c2ccccc2)O[C@@H]2COC(c3ccccc3)O[C@@H]21` (stereo partly drawn) here?
A: The MCC was 300 µM.

Q: What about the “fold change (FC)” value [2] of the same compound?
A: Its value is 1.06.

Q: With `NC(=O)c1ncn([C@@H]2O[C@H](COP(=O)(O)O)[C@@H](O)[C@H]2O)c1N` as the compound, how does the Activity [3] read?
A: Its Activity is “Active”.

Q: For `CCSC(SCC)[C@@H]1O[C@H](c2ccccc2)O[C@H](CO)[C@@H]1OC`, which Activity [4] is on record?
A: Its Activity is “tde”.

Q: What about the Activity [5] of the same compound?
A: The Activity was “inactive”.

Q: And the fold change (FC) [6]?
A: The fold change (FC) was 3.98.

Q: What about the Activity [7] of the same compound?
A: The Activity was “tde”.

Q: What about the Activity [8] of the same compound?
A: Its Activity is “inactive”.

Q: And the Activity [9]?
A: The Activity was 69.2%.

Q: And the Activity [10]?
A: The Activity was “Active”.

Q: What about the Activity [11] of the same compound?
A: The Activity was “inactive”.

Q: What about the Activity [12] of the same compound?
A: The Activity was “Active”.

Q: And the Activity [13]?
A: The Activity was “tde”.

Q: What about the Activity ([14]; 50 uM, in the assay text read “at 50 uM” for “at 20 mM”) of the same compound?
A: Its Activity is “inactive”.

Q: And the Activity [15]?
A: The Activity was “Active”.

Q: And the “fold change (FC)” value [16]?
A: Its value is 1.4.

Q: Which results are given for `O=C[C@H](O)[C@@H](O)[C@H](O)CO` [XYLOSE]?
A: fold change (FC) [17]: 3.23; Activity [18]: Active; fold change (FC) [19]: 1.43; Activity [5]: inactive; Activity [20]: 5.8 mM; Activity [21]: 50%; Activity [22]: Active; Activity [8]: inactive; Activity [23]: 1.6 mmol; fold change (FC) [24]: 1.51; Activity [11]: inactive; fold change (FC) [25]: 1.77; Activity [26]: Active; Activity ([14]; 20 mM): inactive; Activity [27]: 13.7 mM; fold change (FC) [28]: 1.69; Activity [29]: 68.9%; Activity [30]: Active

Q: With `COC(OC)[C@@H]1OC(c2ccc(F)cc2)O[C@@H]2COC(c3ccc(F)cc3)O[C@@H]21` (stereo partly drawn) as the compound, how does the MCC [1] read?
A: Its MCC is 250 µM.

Q: Which results are given for `O[C@@H]1[C@@H](O)[C@@H](OCc2ccccc2)OC[C@H]1O`?
A: MCC [1]: 500 µM; fold change (FC) [31]: 0.9

Q: Which MCC [1] does the source give for `CO[C@@H]1COC(O)[C@H](O)[C@H]1O` (stereo partly drawn) here?
A: The MCC was 50000 µM.

Q: What about the “fold change (FC)” value [32] of the same compound?
A: The value was 0.99.

Q: What does the source list for `CC1(C)OC[C@H]2O[C@@H]3OC(C)(C)O[C@@H]3[C@H]2O1`?
A: MCC [1]: 100 µM; fold change (FC) [33]: 1.08

Q: With `CC1(C)O[C@H]2O[C@H](CO)[C@H](O)[C@H]2O1` as the compound, how does the MCC [1] read?
A: Its MCC is 150 µM.

Q: What about the “fold change (FC)” value [33] of the same compound?
A: The value was 0.94.

Q: With `O[C@H]1OC[C@@H](OCc2ccccc2)[C@H](OCc2ccccc2)[C@H]1OCc1ccccc1` as the compound, how does the MCC [1] read?
A: The MCC was 200 µM.

Q: What about the “fold change (FC)” value [31] of the same compound?
A: The value was 0.94.

Q: With `CCCCCCCCCCCC(=O)S[C@@H]1OC[C@@H](O)[C@H](O)[C@H]1O` as the compound, how does the MCC [1] read?
A: The MCC was 400 µM.

Q: And the “fold change (FC)” value [2]?
A: Its value is 0.98.

Q: With `CO[C@H]1[C@H](O)COC(O)[C@@H]1O` (stereo partly drawn) as the compound, how does the “fold change (FC)” value [34] read?
A: The value was 2.1.
